In ChEMBL document CHEMBL5104229, “Novel tetrahydropyrimidinyl-substituted benzimidazoles and benzothiazoles: synthesis, antibacterial activity, DNA interactions and ADME profiling” (RSC Med Chem, 2022):
≈ marks a conversion by molar mass, not a printed value. Calls of active or inactive are those of the source. The rule behind the calls is not given here.

Assays:
[1] = system: Staphylococcus aureus; assay: Antibacterial activity against Staphylococcus aureus ATCC 29213 incubated assessed as inhibition of bacterial growth for 20 to 22 hrs by broth microdilution method; type: functional; conditions: time 20-22 hrs
Outline: (§1)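 Broth microdilution per CLSI in cation-adjusted Mueller–Hinton broth, twofold dilutions over […]. Inoculum by direct colony suspension, 5 × 10^4 CFU per well. E. coli and S. aureus grown on MHA; E. faecalis, M. catarrhalis and streptococci on MHA with 5% sheep blood; streptococcal broth supplemented with 5% horse serum. MIC read visually after 20–22 h at 37 °C, ambient air.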

[2] = system: Enterococcus faecalis; assay: Antibacterial activity against Enterococcus faecalis ATCC29212 assessed as inhibition of bacterial growth incubated for 20 to 22 hrs by broth microdilution method; type: functional; conditions: time 20-22 hrs; outline: as §1
[3] = system: Escherichia coli; assay: Antibacterial activity against hypersensitive AcrAB deficient Escherichia coli assessed as inhibition of bacterial growth incubated for 20 to 22 hrs by broth microdilution method; type: functional; conditions: time 20-22 hrs; outline: as §1
[4] = system: Moraxella catarrhalis; assay: Antibacterial activity against Moraxella catarrhalis ATCC 23246 assessed as inhibition of bacterial growth incubated for 20 to 22 hrs by broth microdilution method; type: functional; conditions: time 20-22 hrs; outline: as §1
[5] = system: Streptococcus pneumoniae; assay: Antibacterial activity against Macrolide resistant Streptococcus pneumoniae clinical isolate B0326 assessed as inhibition of bacterial growth incubated for 20 to 22 hrs by broth microdilution method; type: functional; conditions: time 20-22 hrs
Outline: (§2)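 CLSI broth microdilution MIC in cation-adjusted Mueller Hinton broth supplemented with 5% horse serum for streptococci. Twofold dilutions across a 128–0.25 range. Strains grown on MHA with 5% sheep blood; inoculum by direct colony suspension, 5 × 10^4 CFU per well. Read visually after 20–22 h at 37 °C in ambient air; azithromycin and ampicillin as reference antibiotics.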

[6] = system: Streptococcus pyogenes; assay: Antibacterial activity against Macrolide sensitive Streptococcus pyogenes clinical isolate B0542 assessed as inhibition of bacterial growth incubated for 20 to 22 hrs by broth microdilution method; type: functional; conditions: time 20-22 hrs; outline: as §1
[7] = system: Streptococcus pneumoniae; assay: Antibacterial activity against Macrolide sensitive Streptococcus pneumoniae clinical isolate B0652 assessed as inhibition of bacterial growth incubated for 20 to 22 hrs by broth microdilution method; type: functional; conditions: time 20-22 hrs; outline: as §2
[8] = system: Streptococcus pyogenes; assay: Antibacterial activity against Macrolide resistant Streptococcus pyogenes clinical isolate B0545 assessed as inhibition of bacterial growth incubated for 20 to 22 hrs by broth microdilution method; type: functional; conditions: time 20-22 hrs; outline: as §2
[9] = system: AT rich DNA; assay: Binding affinity to double stranded [poly(dA-dT)2] DNA (unknown origin) assessed as change in fluorescence intensity at pH 7 by fluorescence spectroscopy relative to control; type: nucleic-acid assay; conditions: Homo sapiens
Outline: (§3)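 Fluorimetric titration at 25 °C, sodium cacodylate buffer pH 7.0, I = 0.05 mol dm−3: polynucleotide portions added to compound (e.g. 1 × 10−6 mol dm−3). Excitation ≥ 300 nm to avoid inner filter effect. Data fitted by Scatchard equation, recalculated at fixed n = 0.2 [bound compound]/[polynucleotide]; I/I0 is the calculated complex fluorescence over starting compound fluorescence.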

[10] = system: Calf thymus DNA; assay: Binding affinity to calf thymus double stranded DNA assessed as stabilization of DNA by measuring change in melting temperature at pH 7 by UV/Vis-spectrophotometry; type: nucleic-acid assay; conditions: Bos taurus
Outline: (§4)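 Thermal denaturation in sodium cacodylate buffer, pH 7.0, I = 0.05 mol dm−3, compound/polynucleotide ratio r = 0.3. Absorbance at 260 nm followed versus temperature, ligand absorbance subtracted, scale normalized. Tm from first-derivative maximum, checked by tangent method. ΔTm = Tm(complex) − Tm(free nucleic acid), mean of at least two runs, error ±0.5 °C. ctDNA sonicated and filtered.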

[11] = system: AT rich DNA; assay: Binding affinity to double stranded [poly(dA-dT)2] DNA (unknown origin) assessed as stabilization of DNA by measuring change in melting temperature at pH 7 by UV/Vis-spectrophotometry; type: nucleic-acid assay; conditions: Homo sapiens; outline: as §4
[12] = system: Calf thymus DNA; assay: Binding affinity to calf thymus double stranded DNA minor groove assessed as assessed as effect on CD spectrum at pH 7 by CD spectroscopy; type: nucleic-acid assay; conditions: Bos taurus
Outline: (§5)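 CD titration at 25 °C, sodium cacodylate buffer pH 7, I = 0.05 mol dm−3: portions of compound stock (1 × 10−3 mol dm−3 in water, or DMSO for one compound) added to polynucleotide, e.g. poly(dAdT)2 at 2.0 × 10−5 mol dm−3. Scan 500–220 nm, 200 nm min−1, 3 accumulations. Polynucleotide concentration as phosphate.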

[13] = system: AT rich DNA; assay: Binding affinity to double stranded [poly(dA-dT)2] DNA (unknown origin) minor groove assessed as effect on CD spectrum at pH 7 by CD spectroscopy; type: nucleic-acid assay; outline: as §5
[14] = system: AT rich DNA; assay: Binding affinity to double stranded [poly(dA-dT)2] DNA (unknown origin) assessed as binding constant at pH 7 by fluorescence spectroscopy; type: nucleic-acid assay; conditions: Homo sapiens; outline: as §3
[15] = Cytotoxicity against human HepG2 cells assessed as reduction in cell viability incubated overnight by MTT assay; type: toxicity, cell-based

Row | SMILES | MIC [1] | MIC [2] | MIC [3] | MIC [4] | MIC [5] | MIC [6] | MIC [7] | MIC [8] | fold change (FC) [9] | ΔTm [10] | ΔTm [11] | Activity [12] | Activity [13] | log Ks [14] | IC50 [15]
1 | COc1cc(-c2nc3ccc(C4=NCCCN4)cc3s2)ccc1OCc1ccccn1.Cl | > 128 µg/mL | > 128 µg/mL | 128 µg/mL | 32 µg/mL | – | – | – | – | – | – | – | – | – | – | –
2 | CC[C@H]1OC(=O)[C@H](C)[C@@H](O[C@H]2C[C@@](C)(OC)[C@@H](O)[C@H](C)O2)[C@H](C)[C@@H](O[C@@H]2O[C@H](C)C[C@H](N(C)C)[C@H]2O)[C@](C)(O)C[C@@H](C)CN(C)[C@H](C)[C@@H](O)[C@]1(C)O [AZITHROMYCIN] | 2 µg/mL (≈ 2.67 µM) | 0.125 µg/mL (≈ 0.167 µM) | 0.5 µg/mL (≈ 0.668 µM) | 8 µg/mL (≈ 10.7 µM) | 16 µg/mL (≈ 21.4 µM) | 0.125 µg/mL (≈ 0.167 µM) | 0.125 µg/mL (≈ 0.167 µM) | 8 µg/mL (≈ 10.7 µM) | – | – | – | – | – | – | –
3 | Cl.O=C(COc1ccc(-c2nc3ccc(C4=NCCCN4)cc3s2)cc1)c1ccccc1 | 128 µg/mL | > 128 µg/mL | 32 µg/mL | 8 µg/mL | – | – | – | – | 4.9 | 0 °C | 3.1 °C | Active | Active | 5.3 | –
4 | COc1cc(-c2nc3ccc(C4=NCCCN4)cc3s2)ccc1OCc1cn(Cc2ccccc2)nn1.Cl | > 128 µg/mL | 128 µg/mL | 64 µg/mL | 16 µg/mL | – | – | – | – | – | – | – | – | – | – | –
5 | COc1cc(-c2nc3ccc(C4=NCCCN4)cc3s2)ccc1OCc1c[nH]nn1.Cl | > 128 µg/mL | > 128 µg/mL | 128 µg/mL | 32 µg/mL | – | – | – | – | – | – | – | – | – | – | –
6 | Cl.O=C(COc1ccc(-c2nc3ccc(C4=NCCCN4)cc3s2)cc1F)c1ccccc1 | 128 µg/mL | 128 µg/mL | 16 µg/mL | 4 µg/mL | 128 µg/mL | 32 µg/mL | 32 µg/mL | 128 µg/mL | – | 0 °C | 3.8 °C | Active | Active | – | > 100 µM
7 | Cl.Fc1cc(-c2nc3ccc(C4=NCCCN4)cc3s2)ccc1OCc1c[nH]nn1 | 128 µg/mL | > 128 µg/mL | > 128 µg/mL | > 128 µg/mL | – | – | – | – | – | – | – | – | – | – | –
8 | Cl.c1ccc(Cn2cc(COc3ccc(-c4nc5ccc(C6=NCCCN6)cc5s4)cc3)nn2)cc1 | 128 µg/mL | 128 µg/mL | 32 µg/mL | 4 µg/mL | – | – | – | – | – | – | – | – | – | – | –
9 | Cl.c1cc(-c2nc3ccc(C4=NCCCN4)cc3s2)ccc1OCc1c[nH]nn1 | > 128 µg/mL | > 128 µg/mL | > 128 µg/mL | 32 µg/mL | – | – | – | – | – | – | – | – | – | – | –
10 | CC1(C)S[C@@H]2[C@H](NC(=O)[C@H](N)c3ccccc3)C(=O)N2[C@H]1C(=O)O [AMPICILLIN] | – | – | – | – | 0.25 µg/mL (≈ 0.715 µM) | 0.25 µg/mL (≈ 0.715 µM) | 0.25 µg/mL (≈ 0.715 µM) | 0.25 µg/mL (≈ 0.715 µM) | – | – | – | – | – | – | –
